≈ marks a conversion by molar mass, not a printed value. Calls of active or inactive are those of the source. No cut-off for these calls is given here.
Assays:
Chlamydia pneumoniae [1] = assay: Antibacterial activity against Chlamydia pneumoniae CWL029 infected in human HL cells assessed as inhibition of bacterial growth at 10 uM after 72 hrs by TR-FIA method; format: functional
In short: (§1)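 HL cells were seeded at 6×10^4/well in RPMI 1640 with 7.5% FBS, 2 mM glutamine and gentamicin, then infected 24 h later with CWL-029 at MOI 0.2 plus 0.5 μg/mL cycloheximide and centrifuged 1 h. Compounds were added in six replicates for 72 h at 37 C. After methanol fixation, wells were labelled with europium-conjugated chlamydial antibody (100 ng/mL, 30 min, 37 C) and read by time-resolved fluorescence; rifampicin 0.012 μM served as control.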

[2] = Cytotoxicity against human HL cells assessed as cell viability at 10 uM after 72 hrs by celltiter-glo analysis; format: cell-based; settings: read-out: Activity
In short: (§2)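 After 72 h, viability was measured as intracellular ATP by CellTiter-Glo luminescence after partial medium replacement. Results are expressed as a percentage of cells given DMSO-adjusted medium.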

Staphylococcus aureus = assay: Antibacterial activity against Staphylococcus aureus ATCC 25923 assessed as inhibition of bacterial growth at 50 uM after 18 hrs by photometric method; format: functional
In short: (§3)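 Bacteria were dispensed with 0.01% resazurin and compound, reaching a final 50 μM; ampicillin 25 μM was the control. After 18 h at 37 C, resazurin was read photometrically at 600 nm.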

Escherichia coli = assay: Antibacterial activity against Escherichia coli ATCC 25922 assessed as inhibition of bacterial growth at 50 uM after 18 hrs by photometric method; format: functional, organism-based; in short: as §3
Chlamydia pneumoniae [3] = assay: Chlamydiostatic activity against Chlamydia pneumoniae CV6 infected in human Hep2 cells after 72 hrs by fluorescence assay; format: functional, HEp-2; settings: CV6, 72 h
In short: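 Confluent HEp-2 monolayers on coverslips were centrifuged with C. pneumoniae CV-6 (10^3 IFU/mL; 1700g, 45 min, 35 C). Medium was replaced with MEM containing cycloheximide 1 μg/mL and serial 2-fold compound dilutions. After 72 h at 35 C, 5% CO2, inclusions were stained with fluorescein-conjugated anti-Chlamydia LPS mAb. MIC is the lowest concentration with no IFU; titrations were run in duplicate.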

Chlamydia pneumoniae [4] = assay: Antibacterial activity against Chlamydia pneumoniae CV6 infected in human Hep2 cells assessed as minimal chlamydiocidal activity after 72 hrs by fluorescence assay; format: functional, HEp-2; settings: CV6, 72 h
In short: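 CV-6 was grown in HEp-2 cells under 2-fold compound dilutions (MEM, cycloheximide 1 μg/mL, 72 h, 35 C). Drug medium was then removed, wells washed with PBS pH 7.4 and fed drug-free medium. Monolayers were disrupted, passed onto fresh monolayers, incubated and stained with fluorescein anti-LPS mAb. MCC is the lowest concentration giving no IFU in the antibiotic-free passage; run in duplicate.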

HL = assay: Cytotoxicity against human HL cells at 2.5 uM after 72 hrs by celltiter-glo analysis; format: cell-based; in short: as §2
Chlamydia pneumoniae [5] = assay: Antibacterial activity against Chlamydia pneumoniae CWL029 infected in human HL cells after 72 hrs by TR-FIA method; format: functional, cell-based; settings: in the assay text read “immunofluorescence method” for “TR-FIA method”; in short: as §1

MIC (Chlamydia pneumoniae [3]) [µM]	IC50 (Chlamydia pneumoniae [5]) [nM]	Structure (SMILES)	inhibition at 10 µM (Chlamydia pneumoniae [1]) [%]	viability at 72 h, 10 µM [2] [%]	growth inhibition (GI) (Staphylococcus aureus)	growth inhibition (GI) (Escherichia coli)	MCC (Chlamydia pneumoniae [4]) [µM]	Activity (HL)	inhibition of growth at 50 µM (Staphylococcus aureus; ATCC 25923, 18 h, read-out: GI) [%]
–	–	O=C(Nc1cccc(-c2nc3ccccc3[nH]2)c1)c1ccoc1	78	101	inactive	inactive	–	–	–
–	–	O=S(=O)(Nc1cccc(-c2nc3ccccc3[nH]2)c1)c1ccccc1	0	77	inactive	inactive	–	–	–
–	–	O=C(Cc1cccs1)Nc1cccc(-c2nc3ccccc3[nH]2)c1	70	107	inactive	inactive	–	–	–
–	–	O=C(Nc1cccc(-c2ncc[nH]2)c1)c1cccs1	0	115	–	–	–	–	–
–	–	O=C(Nc1cccc(-c2ncc[nH]2)c1)c1ccsc1	0	133	–	–	–	–	–
–	–	O=C(Nc1cccc(-c2nc3ccccc3[nH]2)c1)c1ccco1	45	98	inactive	inactive	–	–	–
12.6 (≈ 4.4 µg/mL)	–	COc1ccc2[nH]c(-c3cccc(NC(=O)c4ccsc4)c3)nc2c1	73	95	inactive	inactive	12.6	Non-toxic	–
–	–	COc1cccc(C(=O)Nc2cccc(-c3nc4ccccc4[nH]3)c2)c1	98	97	inactive	inactive	–	–	–
–	–	O=C(Nc1cccc(-c2nc3ccccc3[nH]2)c1)c1ccccc1	99	98	inactive	inactive	–	–	–
–	–	O=C(Nc1cccc(-c2nc3ccccc3o2)c1)c1cccs1	61	94	–	–	–	–	–
–	–	O=C(Nc1cccc(-c2nc3ccccc3[nH]2)c1)c1cscn1	39	98	inactive	inactive	–	–	–
3.2 (≈ 1.22 µg/mL)	3000	O=C(Nc1cccc(-c2nc3ccccc3[nH]2)c1)c1cccc(C(F)(F)F)c1	99	69	–	inactive	50.4	Non-toxic	85
–	–	CC(C)(C)C(=O)Nc1cccc(-c2nc3ccccc3[nH]2)c1	0	98	inactive	inactive	–	–	–
–	–	Cc1cccc2[nH]c(-c3cccc(NC(=O)c4cccs4)c3)nc12	89	102	inactive	inactive	–	–	–
–	–	COc1ccccc1C(=O)Nc1cccc(-c2nc3ccccc3[nH]2)c1	0	107	inactive	inactive	–	–	–
–	–	O=C(Nc1cccc(-c2nc3ccccc3[nH]2)c1)c1cccc(Cl)c1	94	106	inactive	inactive	–	–	–
–	–	CC(=O)Nc1cccc(-c2nc3ccccc3[nH]2)c1	0	100	inactive	inactive	–	–	–

MIC (Chlamydia pneumoniae [3]) [µM]	IC50 (Chlamydia pneumoniae [5]) [nM]	Structure (SMILES)	inhibition at 10 µM (Chlamydia pneumoniae [1]) [%]	viability at 72 h, 10 µM [2] [%]	growth inhibition (GI) (Staphylococcus aureus)	growth inhibition (GI) (Escherichia coli)	MCC (Chlamydia pneumoniae [4]) [µM]	Activity (HL)	inhibition of growth at 50 µM (Staphylococcus aureus; ATCC 25923, 18 h, read-out: GI) [%]
6.1 (≈ 2 µg/mL)	–	Cc1ccccc1C(=O)Nc1cccc(-c2nc3ccccc3[nH]2)c1	99	90	inactive	inactive	24.5	Non-toxic	–
–	–	Cn1cccc1C(=O)Nc1cccc(-c2nc3ccccc3[nH]2)c1	80	104	inactive	inactive	–	–	–
12.6 (≈ 4.2 µg/mL)	–	Cc1ccc2[nH]c(-c3cccc(NC(=O)c4cccs4)c3)nc2c1	99	95	inactive	inactive	12.6	Non-toxic	–
–	–	Cn1c(-c2cccc(NC(=O)c3cccs3)c2)nc2ccccc21	0	102	inactive	inactive	–	–	–
–	–	O=C(Nc1ccc(-c2nc3ccccc3[nH]2)cc1)c1cccs1	0	96	inactive	inactive	–	–	–
–	–	O=C(Nc1cccc(-c2nc3ccccc3[nH]2)c1)c1cccc(F)c1	58	101	inactive	inactive	–	–	–
> 196	–	O=C(Nc1cccc(-c2nc3ccccc3[nH]2)c1)c1ccsc1	68	98	inactive	inactive	> 196	Non-toxic	–
24.5 (≈ 7.83 µg/mL)	–	O=C(Nc1cccc(-c2nc3ccccc3[nH]2)c1)C1CCCCC1	100	94	inactive	inactive	24.5	Non-toxic	–
3.2 (≈ 1.05 µg/mL)	2000	Cc1cccc(C(=O)Nc2cccc(-c3nc4ccccc4[nH]3)c2)c1	98	99	inactive	inactive	3.2	Non-toxic	–
–	–	O=C(Nc1cccc(-c2nc3ccccc3[nH]2)c1)c1ccccc1C(F)(F)F	96	80	inactive	inactive	–	–	–
–	–	COC(=O)c1cccc(C(=O)Nc2cccc(-c3nc4ccccc4[nH]3)c2)c1	99	99	inactive	inactive	–	–	–
196 (≈ 62.6 µg/mL)	–	O=C(Nc1cccc(-c2nc3ccccc3[nH]2)c1)c1cccs1	89	98	inactive	inactive	> 196	Non-toxic	–
–	–	COc1ccc2[nH]c(-c3cccc(NC(=O)c4cccs4)c3)nc2c1	74	98	inactive	inactive	–	–	–
–	–	COc1ccc(-c2nc3ccccc3[nH]2)cc1NC(=O)c1cccs1	52	101	inactive	inactive	–	–	–
196 (≈ 69.4 µg/mL)	–	O=C(Nc1cccc(-c2nc3cc(Cl)ccc3[nH]2)c1)c1cccs1	89	92	inactive	inactive	> 196	Non-toxic	–
0.17 (≈ 0.125 µg/mL)	–	CC[C@H]1OC(=O)[C@H](C)[C@@H](O[C@H]2C[C@@](C)(OC)[C@@H](O)[C@H](C)O2)[C@H](C)[C@@H](O[C@@H]2O[C@H](C)C[C@H](N(C)C)[C@H]2O)[C@](C)(O)C[C@@H](C)C(=O)[C@H](C)[C@@H](O)[C@]1(C)O [ERYTHROMYCIN]	–	–	–	–	0.17	–	–
–	–	Cc1c(NC(=O)c2cccs2)cccc1-c1nc2ccccc2[nH]1	59	87	inactive	inactive	–	–	–

Source: ChEMBL document CHEMBL1275335, “Design and synthesis of 2-arylbenzimidazoles and evaluation of their inhibitory effect against Chlamydia pneumoniae” (J Med Chem, 2010)
